pIC50: −log10 of the molar value.
Tests used:
HCC 2998 = assay: Antitumor activity against human HCC2998 cells; type: functional
Outline: (§1)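 Tested in the NCI in vitro disease-oriented tumor cell screen, up to a top concentration of 100 µM. Read-outs: IC50 is the molar concentration giving 50% growth inhibition, TGI the concentration giving total growth inhibition, and LC50 the concentration giving 50% net cell death.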

Malme-3M = assay: Antitumor activity against human MALME-3M cells; type: functional; outline: as §1
OVCAR-4 = assay: Antitumor activity against human OVCAR4 cells; type: functional; conditions: for CC50: read-out: Log LC50 (the source's name) (converted); for TGI: read-out: Log TGI (converted)
Outline: (§2)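 Tested in the NCI in vitro disease-oriented human tumor cell screen. The endpoints are IC50 (molar concentration giving 50% growth inhibition), TGI (total growth inhibition) and LC50 (50% net cell death). The maximal concentration tested was 100 μM. Subpanel values are means of several individual cell lines.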

UACC-62 = assay: Antitumor activity against human UACC62 cells; type: functional; conditions: for CC50: read-out: Log LC50 (the source's name) (converted); for TGI: read-out: Log TGI (converted)
Outline: (§3)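 NCI in vitro disease-oriented tumour cell line screen. Read-outs are IC50 (molar concentration giving 50% growth inhibition), TGI (molar concentration giving total inhibition of net growth) and LC50 (molar concentration giving 50% net cell death). The maximal concentration tested was 100 μM.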

NCI-H226 = assay: Antitumor activity against human NCI-H226 cells; type: functional; outline: as §1
SK-OV-3 = assay: Antitumor activity against human SKOV3 cells; type: functional; conditions: for CC50: read-out: Log LC50 (the source's name) (converted); for TGI: read-out: Log TGI (converted); outline: as §2
UACC-257 = assay: Antitumor activity against human UACC257 cells; type: functional; conditions: for CC50: read-out: Log LC50 (the source's name) (converted); for TGI: read-out: Log TGI (converted); outline: as §3
NCI-H460 [1] = assay: Antitumor activity against human NCI-H460 cells at 100 uM relative to control; type: functional
Outline: (§4)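 NCI three-cell-line one-dose primary anticancer prescreen at 100 µM. Growth is expressed as % of untreated control cells, with the control taken as 100%.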

CCRF-CEM = assay: Antitumor activity against human CCRF-CEM cells; type: functional; outline: as §1
SF-539 = assay: Antitumor activity against human SF539 cells; type: functional; conditions: for CC50: read-out: Log LC50 (the source's name) (converted); for TGI: read-out: Log TGI (converted); outline: as §2
SK-MEL-28 = assay: Antitumor activity against human SK-MEL-28 cells; type: functional; conditions: for CC50: read-out: Log LC50 (the source's name) (converted); for TGI: read-out: Log TGI (converted); outline: as §2
[2] = tested on: Non-small cell lung cancer cell line; assay: Antitumor activity against human NCI non-small cell lung cancer cell line panel; type: functional, cell-based; outline: as §2
NCI [3] = assay: Antitumor activity against human NCI CNS cancer cell line panel; type: functional, cell-based; outline: as §2
HT-29 = assay: Antitumor activity against human HT29 cells; type: functional; outline: as §1
TK-10 = assay: Antitumor activity against human TK10 cells; type: functional; conditions: for CC50: read-out: Log LC50 (the source's name) (converted); for TGI: read-out: Log TGI (converted); outline: as §3
RXF 393 = assay: Antitumor activity against human RXF393 cells; type: functional; outline: as §1
NCI-H522 = assay: Antitumor activity against human NCI-H522 cells; type: functional; outline: as §1
SN12C = assay: Antitumor activity against human SN12C cells; type: functional; outline: as §1
MCF7 [4] = assay: Antitumor activity against human MCF7 cells at 100 uM relative to control; type: functional; outline: as §4
MOLT-4 = assay: Antitumor activity against human MOLT4 cells; type: functional; outline: as §1
U-251 = assay: Antitumor activity against human U251 cells; type: functional; conditions: for CC50: read-out: Log LC50 (the source's name) (converted); for TGI: read-out: Log TGI (converted); outline: as §3
[5] = Antitumor activity against human NCI/ADR RES cells; type: functional; outline: as §1
NCI [6] = assay: Antitumor activity against human NCI breast cancer cell line panel; type: functional, cell-based; outline: as §2
carcinoma cell line = assay: Antitumor activity against human NCI ovarian carcinoma cell line panel; type: functional, cell-based; outline: as §2
ACHN = assay: Antitumor activity against human ACHN cells; type: functional; outline: as §1
PC-3 = assay: Antitumor activity against human PC3 cells; type: functional; conditions: for CC50: read-out: Log LC50 (the source's name) (converted); for TGI: read-out: Log TGI (converted); outline: as §2
A498 = assay: Antitumor activity against human A498 cells; type: functional; outline: as §1
NCI [7] = assay: Antitumor activity against human NCI prostate cancer cell line panel; type: functional, cell-based; outline: as §2
SF-268 [8] = assay: Antitumor activity against human SF268 cells at 100 uM relative to control; type: functional; outline: as §4
NCI [9] = assay: Antitumor activity against human NCI renal cancer cell line panel; type: functional, cell-based; outline: as §2
NCI-H460 [10] = assay: Antitumor activity against human NCI-H460 cells at 50 uM relative to control; type: functional
Outline: (§5)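 Tested in the NCI three-cell-line one-dose primary anticancer prescreen. The read-out is growth as % of untreated control cells (100%) at 50 μM.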

MCF7 [11] = assay: Antitumor activity against human MCF7 cells at 50 uM relative to control; type: functional; outline: as §5
SR = assay: Antitumor activity against human SR cells; type: functional; outline: as §3
SF-268 [12] = assay: Antitumor activity against human SF268 cells at 50 uM relative to control; type: functional; outline: as §5
[13] = read-out: Log LC50 (the source's name) (converted)
[14] = read-out: LC50 (the source's name)

Structure (SMILES): CN(/N=N/c1nc(OCc2ccccc2)c2nc[nH]c2n1)C(=O)N(C)/N=N/c1nc(OCc2ccccc2)c2nc[nH]c2n1
- GI50 (HCC 2998): 19.5 µM
- CC50 (HCC 2998; [13]): > 100 µM
- TGI (HCC 2998; read-out: Log TGI (converted)): 81.3 µM
- GI50 (Malme-3M): 40.7 µM
- CC50 (Malme-3M; [13]): > 100 µM
- TGI (Malme-3M; read-out: Log TGI (converted)): > 100 µM
- GI50 (OVCAR-4): > 100 µM
- CC50 (OVCAR-4): > 100 µM
- TGI (OVCAR-4): > 100 µM
- GI50 (UACC-62): 30.9 µM
- CC50 (UACC-62): > 100 µM
- TGI (UACC-62): > 100 µM
- GI50 (NCI-H226): 38.9 µM
- CC50 (NCI-H226; [13]): > 100 µM
- TGI (NCI-H226; read-out: Log TGI (converted)): > 100 µM
- GI50 (SK-OV-3): 41.7 µM
- CC50 (SK-OV-3): > 100 µM
- TGI (SK-OV-3): > 100 µM
- GI50 (UACC-257): 55 µM
- CC50 (UACC-257): > 100 µM
- TGI (UACC-257): > 100 µM
- Activity (NCI-H460 [1]): 58%
- GI50 (CCRF-CEM): 50.1 µM
- CC50 (CCRF-CEM; [13]): > 100 µM
- TGI (CCRF-CEM; read-out: Log TGI (converted)): > 100 µM
- GI50 (SF-539): 38 µM
- CC50 (SF-539): > 100 µM
- TGI (SF-539): > 100 µM
- GI50 (SK-MEL-28): > 100 µM
- CC50 (SK-MEL-28): > 100 µM
- TGI (SK-MEL-28): > 100 µM
- pIC50 [2]: 4.38
- TGI [2]: > 100 µM
- pIC50 (NCI [3]): 4.26
- TGI (NCI [3]): > 100 µM
- GI50 (HT-29): 60.3 µM
- CC50 (HT-29; [13]): > 100 µM
- TGI (HT-29; read-out: Log TGI (converted)): > 100 µM
- GI50 (TK-10): 26.9 µM
- CC50 (TK-10): > 100 µM
- TGI (TK-10): > 100 µM
- GI50 (RXF 393): 79.4 µM
- CC50 (RXF 393; [13]): > 100 µM
- TGI (RXF 393; read-out: Log TGI (converted)): > 100 µM
- GI50 (NCI-H522): 39.8 µM
- CC50 (NCI-H522; [13]): > 100 µM
- TGI (NCI-H522; read-out: Log TGI (converted)): > 100 µM
- GI50 (SN12C): 56.2 µM
- CC50 (SN12C; [13]): > 100 µM
- TGI (SN12C; read-out: Log TGI (converted)): > 100 µM
- Activity (MCF7 [4]): 74%
- GI50 (MOLT-4): 53.7 µM
- CC50 (MOLT-4; [13]): > 100 µM
- TGI (MOLT-4; read-out: Log TGI (converted)): > 100 µM
- GI50 (U-251): 50.1 µM
- CC50 (U-251): > 100 µM
- TGI (U-251): > 100 µM
- GI50 [5]: 46.8 µM
- CC50 [5, 13]: > 100 µM
- TGI ([5]; read-out: Log TGI (converted)): > 100 µM
- pIC50 (NCI [6]): 4.41
- TGI (NCI [6]): > 100 µM
- pIC50 (carcinoma cell line): 4.30
- TGI (carcinoma cell line): > 100 µM
- GI50 (ACHN): 31.6 µM
- CC50 (ACHN; [13]): > 100 µM
- TGI (ACHN; read-out: Log TGI (converted)): > 100 µM
- GI50 (PC-3): 40.7 µM
- CC50 (PC-3): > 100 µM
- TGI (PC-3): > 100 µM
- GI50 (A498): 19.5 µM
- CC50 (A498; [13]): > 100 µM
- TGI (A498; read-out: Log TGI (converted)): 53.7 µM
- pIC50 (NCI [7]): 4.40
- TGI (NCI [7]): > 100 µM
- Activity (SF-268 [8]): 46%
- pIC50 (NCI [9]): 4.44
- TGI (NCI [9]): 87 µM

Structure (SMILES): CN(/N=N/c1nc(OCc2ccccc2)c2nc[nH]c2n1)C(=O)Oc1ccc([N+](=O)[O-])cc1
- GI50 (OVCAR-4): 22.9 µM
- CC50 (OVCAR-4): > 50.1 µM
- TGI (OVCAR-4): > 50.1 µM
- GI50 (UACC-62): 7.59 µM
- CC50 (UACC-62): 30.9 µM
- TGI (UACC-62): 15.1 µM
- GI50 (SK-OV-3): 10.5 µM
- CC50 (SK-OV-3): > 50.1 µM
- TGI (SK-OV-3): 28.8 µM
- GI50 (UACC-257): 38.9 µM
- CC50 (UACC-257): > 50.1 µM
- TGI (UACC-257): > 50.1 µM
- Activity (NCI-H460 [10]): 0%
- GI50 (SF-539): 9.77 µM
- CC50 (SF-539): > 50.1 µM
- TGI (SF-539): 28.8 µM
- GI50 (SK-MEL-28): 12.3 µM
- CC50 (SK-MEL-28): > 50.1 µM
- TGI (SK-MEL-28): > 50.1 µM
- pIC50 [2]: 4.96
- TGI [2]: 29 µM
- CC50 [2, 14]: 47 µM
- Activity (MCF7 [11]): 1%
- pIC50 (NCI [3]): 5.05
- TGI (NCI [3]): 30 µM
- CC50 (NCI [3]; [14]): 47 µM
- GI50 (TK-10): 12 µM
- CC50 (TK-10): > 50.1 µM
- TGI (TK-10): 33.9 µM
- GI50 (U-251): 7.59 µM
- CC50 (U-251): 31.6 µM
- TGI (U-251): 15.1 µM
- pIC50 (NCI [6]): 5.00
- TGI (NCI [6]): 30 µM
- CC50 (NCI [6]; [14]): 50 µM
- pIC50 (carcinoma cell line): 4.92
- TGI (carcinoma cell line): 34 µM
- CC50 (carcinoma cell line; [14]): 50 µM
- GI50 (PC-3): 10.7 µM
- CC50 (PC-3): > 50.1 µM
- TGI (PC-3): 26.9 µM
- pIC50 (NCI [7]): 5.00
- TGI (NCI [7]): 23 µM
- CC50 (NCI [7]; [14]): 46 µM
- GI50 (SR): 26.3 µM
- CC50 (SR; [13]): > 50.1 µM
- TGI (SR; read-out: Log TGI (converted)): > 50.1 µM
- pIC50 (NCI [9]): 5.05
- TGI (NCI [9]): 25 µM
- CC50 (NCI [9]; [14]): 44 µM
- Activity (SF-268 [12]): 4%
